Test results as given in ChEMBL document CHEMBL1121965, “Nonsteroidal estrogens: synthesis and estrogen receptor binding affinity of derivatives of (3R*,4S*)-3,4-bis(4-hydroxyphenyl)hexane (hexestrol) and (2R*,3S*)-2,3-bis(4-hydroxyphenyl)pentane (norhexestrol) functionalized on the side chain” (J Med Chem, 1982).

Each compound was assayed against Estrogen receptor (Ovis aries) (UniProt P49885+Q9TU15) (assay: The ratio of association constant for estrogen receptor using [3H]estradiol as a tracer, relative to estradiol).
Format: protein assay
Method in brief: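 Competitive binding: lamb uterine cytosol supplied estrogen receptor, [3H]estradiol served as tracer, and free tracer was removed from bound by charcoal-dextran adsorption. Relative association constants were expressed against estradiol set at 100.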

SMILES	RAC
CCCCC(=O)[C@@H](c1ccc(O)cc1)[C@H](CC)c1ccc(O)cc1	81
CC[C@H](c1ccc(O)cc1)[C@@H](CBr)c1ccc(O)cc1	150
CC[C@H](c1ccc(O)cc1)[C@@H](CO)c1ccc(O)cc1	8.9
CCCCCNC(=O)[C@@H](c1ccc(O)cc1)[C@H](CC)c1ccc(O)cc1	0.29
CC[C@H](c1ccc(O)cc1)[C@@H](CC)c1ccc(O)cc1	300
CC[C@H](c1ccc(O)cc1)[C@@H](CC(=O)C[N+]#N)c1ccc(O)cc1	2.8
CC[C@H](c1ccc(O)cc1)[C@@H](CC(N)=O)c1ccc(O)cc1	0.09
CCC(c1ccc(O)cc1)C(CCBr)c1ccc(O)cc1 (centres undefined)	71
CCC(c1ccc(O)cc1)C(CCF)c1ccc(O)cc1 (centres undefined)	129
CCCCC(=O)C[C@@H](c1ccc(O)cc1)[C@H](CC)c1ccc(O)cc1	9.4
CCCCCNC(=O)C[C@@H](c1ccc(O)cc1)[C@H](CC)c1ccc(O)cc1	0.15
CC[C@H](c1ccc(O)cc1)[C@@H](CF)c1ccc(O)cc1	129
CCCCCOC(=O)C(c1ccc(O)cc1)C(CC)c1ccc(O)cc1 (centres undefined)	61
CC[C@H](c1ccc(O)cc1)[C@@H](C(N)=O)c1ccc(O)cc1	0.2
CCC(c1ccc(O)cc1)C(CCI)c1ccc(O)cc1 (centres undefined)	60
CCCCCOC(=O)CC(c1ccc(O)cc1)C(CC)c1ccc(O)cc1 (centres undefined)	3.8
CC[C@H](c1ccc(O)cc1)[C@@H](CC(=O)OC)c1ccc(O)cc1	19
CCC(c1ccc(O)cc1)C(CCO)c1ccc(O)cc1 (centres undefined)	15
CC[C@H](c1ccc(O)cc1)[C@@H](C(C)=O)c1ccc(O)cc1	58
CC[C@H](c1ccc(O)cc1)[C@@H](CI)c1ccc(O)cc1	127
CC[C@H](c1ccc(O)cc1)[C@@H](CC(C)=O)c1ccc(O)cc1	21
CC[C@H](c1ccc(O)cc1)[C@@H](C)c1ccc(O)cc1	137
CC[C@H](c1ccc(O)cc1)[C@@H](C(=O)C[N+]#N)c1ccc(O)cc1	10.9
CCC(c1ccc(O)cc1)C(C(=O)OC)c1ccc(O)cc1 (centres undefined)	70
